Columns and labels:
[1] = molecular target: T1, Gamma-aminobutyric acid receptor subunit alpha-1/ beta-1 (Homo sapiens, UniProt P14867+P18505); test: Modulation of GABA Aalpha1beta1 receptor expressed in Xenopus laevis oocytes assessed as potentiation of GABA-induced chloride current at holding potential -70 mV by two-microelectrode voltage clamp technique; type: cell-based, Oocyte
T1 sequence (P14867 whole entry): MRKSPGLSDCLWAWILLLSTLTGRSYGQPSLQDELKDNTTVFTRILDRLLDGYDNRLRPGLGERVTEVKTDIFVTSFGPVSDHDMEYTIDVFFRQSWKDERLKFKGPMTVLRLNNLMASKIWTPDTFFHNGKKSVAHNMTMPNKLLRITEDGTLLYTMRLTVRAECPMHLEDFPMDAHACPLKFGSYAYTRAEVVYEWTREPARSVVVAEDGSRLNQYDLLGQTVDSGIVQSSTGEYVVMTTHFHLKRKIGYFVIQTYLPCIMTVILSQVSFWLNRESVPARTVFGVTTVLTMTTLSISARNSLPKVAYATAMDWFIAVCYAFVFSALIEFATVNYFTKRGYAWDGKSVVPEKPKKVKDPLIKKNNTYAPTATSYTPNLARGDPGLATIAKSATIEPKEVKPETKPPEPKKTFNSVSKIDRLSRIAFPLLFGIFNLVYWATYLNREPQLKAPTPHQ
T1 sequence (P18505 whole entry): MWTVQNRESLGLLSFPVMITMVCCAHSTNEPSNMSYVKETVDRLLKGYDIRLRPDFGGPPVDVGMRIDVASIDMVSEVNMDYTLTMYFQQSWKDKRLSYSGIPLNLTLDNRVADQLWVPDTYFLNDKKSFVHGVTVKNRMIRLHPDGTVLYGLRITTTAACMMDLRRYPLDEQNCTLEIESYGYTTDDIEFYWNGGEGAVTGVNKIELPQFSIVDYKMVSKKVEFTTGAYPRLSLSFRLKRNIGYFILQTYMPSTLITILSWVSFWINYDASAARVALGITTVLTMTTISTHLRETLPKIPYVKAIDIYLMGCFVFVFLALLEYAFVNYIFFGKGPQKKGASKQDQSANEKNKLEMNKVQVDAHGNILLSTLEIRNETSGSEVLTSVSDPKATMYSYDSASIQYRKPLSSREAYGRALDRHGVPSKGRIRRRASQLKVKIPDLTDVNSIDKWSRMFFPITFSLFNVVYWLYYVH
Outline: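 Stage V–VI Xenopus oocytes were injected with subunit cRNAs, with α1 and β1 mixed 3:1 for α1β1, and kept at +18 °C in modified ND96 at pH 7.4. Two-electrode voltage clamp was run at -70 mV and ambient temperature. Test GABA gave 3–7% of maximal current, set for each oocyte. Enhancement was (I(GABA+compound)/IGABA) − 1. EC50 came from a Hill fit. DMSO (max 0.3%) was matched in controls.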

[2] = molecular target: GABA-A receptor; GABA-A site (alpha1/beta2 interface) (Homo sapiens) (UniProt P14867+P47870); test: Modulation of GABA Aalpha1beta2 receptor expressed in Xenopus laevis oocytes assessed as potentiation of GABA-induced chloride current at holding potential -70 mV by two-microelectrode voltage clamp technique relative to GABA; type: cell-based; details: Oocyte
Outline: (§1)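 Oocytes were injected with α1, α2, α3 or α5 plus β2 cRNA at a 1:1 ratio and stored at 18 °C in ND96, pH 7.4. Enhancement was (I(GABA+compound)/IGABA)−1, and concentration-response data were Hill-fitted for EC50 and nH. Matched DMSO was ≤0.3%.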

[3] = molecular target: Gamma-aminobutyric acid receptor subunit alpha-3/ beta-2 (Homo sapiens) (UniProt P47870+P34903); test: Modulation of GABA Aalpha3beta2 receptor expressed in Xenopus laevis oocytes assessed as potentiation of GABA-induced chloride current at holding potential -70 mV by two-microelectrode voltage clamp technique relative to GABA; type: cell-based; details: Oocyte; outline: as §1
[4] = molecular target: GABA-A receptor alpha-1/beta-3 (Homo sapiens) (UniProt P14867+P28472); test: Modulation of GABA Aalpha1beta3 receptor expressed in Xenopus laevis oocytes assessed as potentiation of GABA-induced chloride current at holding potential -70 mV by two-microelectrode voltage clamp technique relative to GABA; type: cell-based; details: Oocyte
Outline: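 α1β3 receptors were expressed in defolliculated stage V–VI Xenopus oocytes and kept at 18 °C in ND96, pH 7.4. Potentiation was computed as (I(GABA+compound)/IGABA)−1, and EC50 and Hill coefficient came from nonlinear fits. Matched DMSO was ≤0.3%.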

[5] = molecular target: T2, Gamma-aminobutyric acid receptor subunit alpha-5/beta-2 (Homo sapiens, UniProt P31644+P47870); test: Modulation of GABA Aalpha5beta2 receptor expressed in Xenopus laevis oocytes assessed as potentiation of GABA-induced chloride current at holding potential -70 mV by two-microelectrode voltage clamp technique; type: cell-based, Oocyte
T2 sequence (P47870 whole entry): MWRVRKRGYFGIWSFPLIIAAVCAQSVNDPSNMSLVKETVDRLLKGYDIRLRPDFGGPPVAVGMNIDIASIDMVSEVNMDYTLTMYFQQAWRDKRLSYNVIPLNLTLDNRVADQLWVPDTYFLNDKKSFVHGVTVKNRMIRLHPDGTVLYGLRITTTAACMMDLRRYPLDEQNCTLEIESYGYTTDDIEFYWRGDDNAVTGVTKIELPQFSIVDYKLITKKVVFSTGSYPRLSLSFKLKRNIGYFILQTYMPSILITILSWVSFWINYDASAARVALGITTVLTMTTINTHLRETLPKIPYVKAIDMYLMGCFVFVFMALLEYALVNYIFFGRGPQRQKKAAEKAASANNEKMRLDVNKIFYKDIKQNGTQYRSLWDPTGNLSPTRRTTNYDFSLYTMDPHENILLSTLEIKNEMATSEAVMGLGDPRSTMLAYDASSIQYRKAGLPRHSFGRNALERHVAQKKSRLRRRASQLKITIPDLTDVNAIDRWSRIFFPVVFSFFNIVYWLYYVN
T2 sequence (P31644 whole entry): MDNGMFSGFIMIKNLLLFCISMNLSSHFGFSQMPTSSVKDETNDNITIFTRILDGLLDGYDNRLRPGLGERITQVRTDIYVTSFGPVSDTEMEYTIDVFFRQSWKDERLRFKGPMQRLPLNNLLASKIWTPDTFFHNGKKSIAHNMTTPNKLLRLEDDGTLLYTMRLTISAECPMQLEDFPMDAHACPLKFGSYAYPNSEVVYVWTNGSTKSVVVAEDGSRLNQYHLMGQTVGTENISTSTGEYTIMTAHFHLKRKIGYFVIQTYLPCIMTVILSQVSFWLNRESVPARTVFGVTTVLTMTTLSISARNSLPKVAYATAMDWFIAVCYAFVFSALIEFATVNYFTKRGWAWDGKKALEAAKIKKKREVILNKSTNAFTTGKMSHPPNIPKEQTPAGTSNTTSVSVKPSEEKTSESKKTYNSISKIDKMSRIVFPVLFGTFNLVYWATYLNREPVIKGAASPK
Outline: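 Stage V–VI Xenopus oocytes, defolliculated with 2 mg/mL collagenase, injected with α(1, 2, 3 or 5) and β2 cRNAs mixed 1:1, then kept at 18 °C in ND96 (pH 7.4). Enhancement = I(GABA+compound)/IGABA − 1. Curves were Hill-fitted for EC50. Bath DMSO was at most 0.3%, matched in controls.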

In the case of `C=CCc1ccc(O)c(-c2ccc(O)c(CC=C)c2)c1` [HONOKIOL], the EC50 [1] is reported as 57 µM, the Smax [2] is reported as 1030% and the Smax [3] is reported as 2390%. It also gave an Smax [4] of 878% and an EC50 [5] of 23.4 µM.
